Type in all cases: ADME
Data set [1] addresses T1, Solute carrier family 15 member 1 (Rattus norvegicus, UniProt P51574).
T1 sequence (P51574 whole entry): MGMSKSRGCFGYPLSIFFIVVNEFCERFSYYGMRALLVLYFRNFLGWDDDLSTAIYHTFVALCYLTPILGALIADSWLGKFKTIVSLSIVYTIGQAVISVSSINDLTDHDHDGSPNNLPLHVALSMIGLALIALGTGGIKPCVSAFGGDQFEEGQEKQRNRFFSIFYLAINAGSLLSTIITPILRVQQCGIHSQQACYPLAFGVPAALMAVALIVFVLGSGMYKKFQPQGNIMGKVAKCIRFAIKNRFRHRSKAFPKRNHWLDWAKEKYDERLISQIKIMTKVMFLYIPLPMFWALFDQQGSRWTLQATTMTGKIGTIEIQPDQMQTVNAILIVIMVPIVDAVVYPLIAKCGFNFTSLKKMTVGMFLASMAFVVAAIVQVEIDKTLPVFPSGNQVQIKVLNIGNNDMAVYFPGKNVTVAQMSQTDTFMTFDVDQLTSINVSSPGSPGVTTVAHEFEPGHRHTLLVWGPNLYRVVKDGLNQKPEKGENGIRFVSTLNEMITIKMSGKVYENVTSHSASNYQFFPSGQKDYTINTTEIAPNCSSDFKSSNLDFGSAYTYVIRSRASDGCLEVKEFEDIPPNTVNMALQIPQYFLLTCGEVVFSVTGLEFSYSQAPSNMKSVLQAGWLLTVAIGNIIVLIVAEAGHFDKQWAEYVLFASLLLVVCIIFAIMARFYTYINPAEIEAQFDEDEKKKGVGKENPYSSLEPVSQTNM
The experiment in a line: Drug uptake in Pichia pastoris GS115 expressing rat recombinant PEPT1 at 5 uM after 30s by dual-channel liquid scintillation counting analysis in presence of cephapirin relative to control. The conditions noted are these: 0.5 min. In a few lines: (§1)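 Rat PEPT1 (pPIC3.5K-rPept1) in GS115 His+Mut+ transformant, methanol-induced 20-24 hr in BMMY at 30°C, washed into 100 mM potassium phosphate pH 6.5. [3H]GlySar final 5.0 µM with inhibitor at 10 mM, 30 sec at 24°C. Counts taken by liquid scintillation after 24 hr standing. Values are vector-subtracted and given as % of buffer control. Mean ± SE, n=3.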

The target of data set [2] is T1, Solute carrier family 15 member 1. The experiment in a line: Drug uptake in Pichia pastoris GS115 expressing rat recombinant PEPT1 at 5 uM after 30s by dual-channel liquid scintillation counting analysis in presence of acyclovir relative to control. To be noted: in vivo, 0.5 min. Summed up:
(§2)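 [3H]GlySar 5.0 µM final, 30-s uptake at 24°C in 100 mM potassium phosphate pH 6.5, with or without a potential inhibitor at 10 mM. Cells are methanol-induced transformants. Values are vector-subtracted and expressed as percent of buffer control. Mean ± SE (n=3). ANOVA with Dunnett's test.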

The target in data set [3] is T2, Solute carrier family 15 member 1 (Homo sapiens, UniProt P46059).
T2 sequence (P46059 whole entry): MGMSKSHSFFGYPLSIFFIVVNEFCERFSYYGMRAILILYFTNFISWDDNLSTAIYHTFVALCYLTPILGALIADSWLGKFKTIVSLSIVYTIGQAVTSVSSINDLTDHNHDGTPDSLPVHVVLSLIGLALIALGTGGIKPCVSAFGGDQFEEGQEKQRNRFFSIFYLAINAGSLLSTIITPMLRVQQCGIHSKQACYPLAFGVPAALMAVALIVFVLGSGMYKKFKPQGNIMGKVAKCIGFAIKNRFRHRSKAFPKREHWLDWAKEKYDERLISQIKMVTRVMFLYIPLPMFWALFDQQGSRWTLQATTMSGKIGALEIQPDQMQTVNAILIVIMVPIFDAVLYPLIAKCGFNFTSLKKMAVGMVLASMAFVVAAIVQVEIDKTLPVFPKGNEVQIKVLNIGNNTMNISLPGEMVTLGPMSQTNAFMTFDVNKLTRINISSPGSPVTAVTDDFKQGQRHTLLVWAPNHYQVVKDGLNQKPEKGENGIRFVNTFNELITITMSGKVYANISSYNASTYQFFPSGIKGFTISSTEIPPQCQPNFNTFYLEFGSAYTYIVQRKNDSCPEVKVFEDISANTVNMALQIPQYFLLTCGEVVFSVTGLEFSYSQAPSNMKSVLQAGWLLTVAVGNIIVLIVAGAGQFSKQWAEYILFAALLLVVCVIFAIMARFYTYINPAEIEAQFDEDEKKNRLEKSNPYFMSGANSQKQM
The experiment in a line: Drug uptake in Pichia pastoris GS115 expressing human recombinant PEPT1 at 5 uM after 30s by dual-channel liquid scintillation counting analysis in presence of cephapirin relative to control. The conditions noted are these: 0.5 min. In a few lines:
as §2

In data set [4] the target is T1, Solute carrier family 15 member 1. Kind of data set: Drug uptake in Pichia pastoris GS115 expressing rat recombinant PEPT1 at 5 uM after 30s by dual-channel liquid scintillation counting analysis in presence of valacyclovir relative to control. To be noted: 0.5 min. In a few lines:
as §1

Data set [5] concerns the target T2, Solute carrier family 15 member 1. The experiment in a line: Drug uptake in Pichia pastoris GS115 expressing human recombinant PEPT1 at 5 uM after 30s by dual-channel liquid scintillation counting analysis in presence of TEA relative to control. To be noted: 0.5 min. In a few lines: as §2
The next data set addresses T3, PEPT1 (Homo sapiens, UniProt P46059).
T3 sequence (P46059 whole entry): T2 sequence (P46059 whole entry)
The experiment in a line: Drug uptake in Pichia pastoris GS115 expressing human recombinant PEPT1 at 5 uM after 30s by dual-channel liquid scintillation counting analysis relative to vector control. To be noted: read-out: FC. In a few lines: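 5.0 µM radiolabelled substrate uptake for 30 s at 24°C in pH 6.5 phosphate buffer by induced transformants. Radioactivity is counted by liquid scintillation and normalised to OD600. Results are compared with pPIC3.5K vector-alone cells. Mean ± SE (n=6).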

Data set [6] deals with T2, Solute carrier family 15 member 1. The experiment in a line: Drug uptake in Pichia pastoris GS115 expressing human recombinant PEPT1 at 5 uM after 30s by dual-channel liquid scintillation counting analysis relative to control. To be noted: 0.5 min. In a few lines: as §2
Data set [7] concerns the target T1, Solute carrier family 15 member 1. The experiment in a line: Drug uptake in Pichia pastoris GS115 expressing rat recombinant PEPT1 at 5 uM after 30s by dual-channel liquid scintillation counting analysis relative to control. To be noted: 0.5 min. Summed up: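 Rat PEPT1 and vector-only (pPIC3.5K) GS115 yeast, methanol-induced 20-24 hr. Cells were washed and concentrated tenfold in 100 mM phosphate buffer pH 6.5. [3H]GlySar or [14C]oseltamivir final 5.0 µM, 24°C, 30 sec and 5 min. Nonspecific binding was measured at 0°C and zero time. Uptake is given as pmol/OD600 by scintillation counting. Mean ± SE, n=6.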

Data set [8] deals with T2, Solute carrier family 15 member 1. Kind of data set: Drug uptake in Pichia pastoris GS115 expressing human recombinant PEPT1 at 5 uM after 30s by dual-channel liquid scintillation counting analysis in presence of GlyPro relative to control. The conditions noted are these: 0.5 min. Summed up:
as §2

Data set [9] shares this target. Kind of data set: Drug uptake in Pichia pastoris GS115 expressing human recombinant PEPT1 at 5 uM after 30s by dual-channel liquid scintillation counting analysis in presence of cefadroxil relative to control. The conditions noted are these: 0.5 min. In a few lines: as §2
Data set [10] has the same target. The experiment in a line: Drug uptake in Pichia pastoris GS115 expressing human recombinant PEPT1 at 5 uM after 30s by dual-channel liquid scintillation counting analysis in presence of cephradine relative to control. To be noted: 0.5 min. In a few lines: as §2

SMILES strings stand for the structures.

For `[3H]C(C(=O)O)N(C)C(=O)CN` (stereo unspecified), the Drug uptake is 122% in [1]; 109% in data set [2]; 100% in data set [3]; 5.5% in data set [4]; 113% in [5]; 100% in data set [6]. The Drug uptake in data set [7] turned out to be 100%; in [8] it was 3.9%; in data set [9], 6.4%; in [10], 23.2%. In addition, the uptake ratio at 0.5 min, 5 µM at PEPT1 turned out to be 23.

For the origin of these results see ChEMBL document CHEMBL3526053, “Species-dependent uptake of glycylsarcosine but not oseltamivir in Pichia pastoris expressing the rat, mouse, and human intestinal peptide transporter PEPT1” (Drug Metab Dispos, 2012).
